Measured values as given in ChEMBL document CHEMBL4043061, “Potent, Selective, Allosteric Inhibition of Human Plasmin by Sulfated Non-Saccharide Glycosaminoglycan Mimetics” (J Med Chem, 2017).
pIC50, pKd: −log10 of the molar value.

Columns and labels:
Plasminogen [1] = molecular target: T1, Plasminogen (Homo sapiens, UniProt P00747); experiment: Allosteric inhibition of full length human plasmin by using chromogenic substrate spectrozyme PL preincubated for 5 mins followed by substrate addition by spectrophotometric method
T1 sequence (P00747 97-580 limits assumed): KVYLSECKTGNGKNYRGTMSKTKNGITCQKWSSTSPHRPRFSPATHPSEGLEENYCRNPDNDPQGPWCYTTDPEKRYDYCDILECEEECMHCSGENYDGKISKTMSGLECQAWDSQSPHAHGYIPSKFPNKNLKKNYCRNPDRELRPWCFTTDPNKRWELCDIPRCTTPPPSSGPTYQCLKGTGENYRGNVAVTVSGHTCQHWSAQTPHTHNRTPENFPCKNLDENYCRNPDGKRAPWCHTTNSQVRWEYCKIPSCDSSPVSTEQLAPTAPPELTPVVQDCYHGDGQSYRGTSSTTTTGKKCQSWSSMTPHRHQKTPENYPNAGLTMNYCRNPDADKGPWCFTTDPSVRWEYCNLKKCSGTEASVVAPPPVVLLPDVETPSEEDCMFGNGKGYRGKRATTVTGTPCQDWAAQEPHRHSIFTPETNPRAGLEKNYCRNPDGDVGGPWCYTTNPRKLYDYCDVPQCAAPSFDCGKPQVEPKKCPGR
T1 sequence (P00747 581-810 limits assumed): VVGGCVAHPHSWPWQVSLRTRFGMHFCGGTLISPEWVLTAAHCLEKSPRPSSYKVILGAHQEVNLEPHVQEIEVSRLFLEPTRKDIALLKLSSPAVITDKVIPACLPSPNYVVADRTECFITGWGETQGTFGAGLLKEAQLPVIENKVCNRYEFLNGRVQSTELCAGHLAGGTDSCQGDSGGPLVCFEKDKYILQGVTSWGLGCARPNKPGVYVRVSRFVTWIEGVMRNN
Procedure, shortened: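 Inhibitor added from 0–20 mM aqueous stocks, or vehicle. After 5 min, Spectrozyme PL added (1 mM stock). Residual activity taken from initial rate of A405 rise. Logistic fit gives IC50, efficacy and Hill slope.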

Plasminogen [2] = molecular target: T1, Plasminogen; experiment: Binding affinity to human plasmin assessed as loss of intrinsic tryptophan fluorescence at 250 uM by spectrofluorometric method
Coagulation factor XI = Coagulation factor XI (Homo sapiens, UniProt P03951); experiment: Inhibition of human F11a by using chromogenic substrate S-2366 preincubated for 5 mins followed by substrate addition by spectrophotometric method
Chain of Coagulation factor XI (P03951 19-387 limits assumed): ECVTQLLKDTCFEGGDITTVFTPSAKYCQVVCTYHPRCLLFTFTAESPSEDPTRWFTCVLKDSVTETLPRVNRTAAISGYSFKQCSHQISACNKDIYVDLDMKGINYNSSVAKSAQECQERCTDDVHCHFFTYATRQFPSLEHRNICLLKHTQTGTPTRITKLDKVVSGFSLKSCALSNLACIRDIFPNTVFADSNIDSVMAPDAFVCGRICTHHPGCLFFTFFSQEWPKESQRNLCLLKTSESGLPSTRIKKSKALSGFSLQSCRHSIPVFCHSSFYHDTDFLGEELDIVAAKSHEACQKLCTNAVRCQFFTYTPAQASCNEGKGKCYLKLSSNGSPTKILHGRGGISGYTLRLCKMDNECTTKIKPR
Chain of Coagulation factor XI (P03951 388-625 limits assumed): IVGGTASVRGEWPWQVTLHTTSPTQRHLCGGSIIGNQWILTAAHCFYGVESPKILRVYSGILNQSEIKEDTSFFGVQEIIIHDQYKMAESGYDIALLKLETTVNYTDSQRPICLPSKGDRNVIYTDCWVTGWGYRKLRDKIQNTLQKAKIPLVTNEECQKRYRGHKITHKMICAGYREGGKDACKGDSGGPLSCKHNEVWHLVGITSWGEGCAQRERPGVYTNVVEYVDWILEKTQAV
Procedure, shortened: (§1)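 Tris-HCl pH 7.4 buffer (100 mM NaCl, 2.5 mM CaCl2, 0.1% PEG8000, 0.02% Tween80) at 37 °C; factor IXa buffer also held 33% ethylene glycol. Final enzyme: factor Xa 1.09 nM, XIa 0.75 nM, XIIa 10 nM, IXa 250 nM, trypsin 0.145 µg/mL, chymotrypsin […]. Inhibitor from 0–20 mM stock, 5 min preincubation, then substrate. Initial A405 rate, sigmoidal dose–response fit.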

[3] = Inhibition of human chymotrypsin using chromogenic substrate spectrozyme Cty preincubated for 5 mins followed by substrate addition by spectrophotometric method; procedure, shortened: as §1
Coagulation factor X = Coagulation factor X (Homo sapiens, UniProt P00742); experiment: Inhibition of human F10a by using chromogenic substrate spectrozyme F10a preincubated for 5 mins followed by substrate addition by spectrophotometric method; procedure, shortened: as §1
Chain of Coagulation factor X (P00742 41-179 limits assumed): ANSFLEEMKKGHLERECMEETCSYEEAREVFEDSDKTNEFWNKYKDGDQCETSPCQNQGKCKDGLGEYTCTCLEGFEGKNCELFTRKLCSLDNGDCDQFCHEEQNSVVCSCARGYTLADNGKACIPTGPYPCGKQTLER
Chain of Coagulation factor X (P00742 235-488 limits assumed): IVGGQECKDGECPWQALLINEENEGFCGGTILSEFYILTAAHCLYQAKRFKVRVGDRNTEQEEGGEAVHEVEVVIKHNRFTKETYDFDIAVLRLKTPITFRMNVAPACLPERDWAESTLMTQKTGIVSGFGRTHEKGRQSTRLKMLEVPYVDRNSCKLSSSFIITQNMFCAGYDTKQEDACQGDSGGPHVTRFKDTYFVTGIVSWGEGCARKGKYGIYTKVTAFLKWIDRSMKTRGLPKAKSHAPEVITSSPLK

Coagulation factor XII = molecular target: T2, Coagulation factor XII (Homo sapiens, UniProt P00748); experiment: Inhibition of human F12a by using chromogenic substrate spectrozyme F12a preincubated for 5 mins followed by substrate addition by spectrophotometric method
T2 sequence (P00748 whole entry): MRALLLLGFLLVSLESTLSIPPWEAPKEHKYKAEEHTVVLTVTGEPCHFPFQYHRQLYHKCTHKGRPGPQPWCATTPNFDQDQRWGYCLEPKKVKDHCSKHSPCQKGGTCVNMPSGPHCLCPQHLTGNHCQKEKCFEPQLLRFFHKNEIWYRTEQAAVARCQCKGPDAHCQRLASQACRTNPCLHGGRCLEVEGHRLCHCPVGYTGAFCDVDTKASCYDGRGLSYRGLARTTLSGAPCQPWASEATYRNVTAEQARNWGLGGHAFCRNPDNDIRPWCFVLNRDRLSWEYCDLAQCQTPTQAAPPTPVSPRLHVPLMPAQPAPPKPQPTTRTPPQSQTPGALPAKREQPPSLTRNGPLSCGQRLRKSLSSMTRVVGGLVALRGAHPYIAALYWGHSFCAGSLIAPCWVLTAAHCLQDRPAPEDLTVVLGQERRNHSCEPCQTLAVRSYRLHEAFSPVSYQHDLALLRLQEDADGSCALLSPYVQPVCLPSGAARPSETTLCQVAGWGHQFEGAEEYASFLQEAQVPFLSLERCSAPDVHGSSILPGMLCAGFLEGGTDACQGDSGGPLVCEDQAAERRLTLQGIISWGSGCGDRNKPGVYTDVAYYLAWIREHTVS

Prothrombin = Prothrombin (Homo sapiens, UniProt P00734); experiment: Inhibition of human thrombin by using chromogenic substrate spectrozyme TH preincubated for 5 mins followed by substrate addition by spectrophotometric method
Procedure, shortened: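 Thrombin at 6 nM final, 25 °C, in 20 mM Tris-HCl pH 7.4 with 100 mM NaCl, 2.5 mM CaCl2, 0.1% PEG8000, 0.02% Tween80. Inhibitor (0–20 mM stock) or vehicle preincubated 5 min with enzyme. Spectrozyme TH added (1.0 mM stock). Residual activity read as initial rate of A405 increase and fitted to a sigmoidal dose–response curve.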

Coagulation factor IX = Coagulation factor IX (Homo sapiens, UniProt P00740); experiment: Inhibition of human F9a by using chromogenic substrate spectrozyme F9a preincubated for 5 mins followed by substrate addition by spectrophotometric method
Chain of Coagulation factor IX (P00740 47-191 limits assumed): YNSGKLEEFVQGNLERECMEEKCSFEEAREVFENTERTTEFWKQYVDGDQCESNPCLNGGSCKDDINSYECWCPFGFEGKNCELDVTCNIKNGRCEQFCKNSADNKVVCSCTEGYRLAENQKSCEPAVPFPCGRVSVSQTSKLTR
Chain of Coagulation factor IX (P00740 227-461 limits assumed): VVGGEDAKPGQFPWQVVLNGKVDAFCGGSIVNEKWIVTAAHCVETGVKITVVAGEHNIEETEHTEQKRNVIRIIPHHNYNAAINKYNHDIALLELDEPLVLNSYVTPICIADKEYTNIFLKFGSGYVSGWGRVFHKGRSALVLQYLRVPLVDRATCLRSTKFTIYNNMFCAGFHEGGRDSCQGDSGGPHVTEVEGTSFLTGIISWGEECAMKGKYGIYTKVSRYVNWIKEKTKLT

[4] = Inhibition of human trypsin using chromogenic substrate SS-2222 preincubated for 5 mins followed by substrate addition by spectrophotometric method; procedure, shortened: as §1
Plasminogen [5] = molecular target: T1, Plasminogen; experiment: Binding affinity to human dansyl-EGR-chloromethylketone-plasmin complex assessed as loss of intrinsic tryptophan fluorescence by spectrofluorometric method

Row | Structure (SMILES) | pIC50 (Plasminogen [1]) | further results
1 | Cc1cc(COc2cc(OS(=O)(=O)O)cc3oc(-c4ccc(OS(=O)(=O)O)c(OS(=O)(=O)O)c4)c(OS(=O)(=O)O)c(=O)c23)c(C)cc1COc1cc(OS(=O)(=O)O)cc2oc(-c3ccc(OS(=O)(=O)O)c(OS(=O)(=O)O)c3)c(OS(=O)(=O)O)c(=O)c12 | 5.19 | pKd (Plasminogen [2]): 6.00
2 | O=c1c(OS(=O)(=O)O)c(-c2ccc(OS(=O)(=O)O)c(OS(=O)(=O)O)c2)oc2cc(OS(=O)(=O)O)cc(OCc3ccc(COc4cc(OS(=O)(=O)O)cc5oc(-c6ccc(OS(=O)(=O)O)c(OS(=O)(=O)O)c6)c(OS(=O)(=O)O)c(=O)c45)cc3)c12 |  | pIC50 (Coagulation factor XI): 3.74; pIC50 [3]: 3.71; pIC50 (Coagulation factor X): 3.30; pIC50 (Coagulation factor XII): < 3.00; pIC50 (Prothrombin): 3.81; pIC50 (Coagulation factor IX): < 2.70; pIC50 [4]: < 3.36
3 | O=c1cc(-c2ccc(OS(=O)(=O)O)cc2)oc2cc(OS(=O)(=O)O)cc(OCc3ccc(COc4cc(OS(=O)(=O)O)cc5oc(-c6ccc(OS(=O)(=O)O)cc6)cc(=O)c45)cc3)c12 | 4.47 | 
4 | O=c1c(OS(=O)(=O)O)c(-c2ccc(OS(=O)(=O)O)c(OS(=O)(=O)O)c2)oc2cc(OS(=O)(=O)O)cc(OCc3cccc(COc4cc(OS(=O)(=O)O)cc5oc(-c6ccc(OS(=O)(=O)O)c(OS(=O)(=O)O)c6)c(OS(=O)(=O)O)c(=O)c45)c3)c12 | 4.14 | 
5 | O=c1cc(-c2ccc(OS(=O)(=O)O)cc2)oc2cc(OS(=O)(=O)O)cc(OCc3cccc(COc4cc(OS(=O)(=O)O)cc5oc(-c6ccc(OS(=O)(=O)O)cc6)cc(=O)c45)c3)c12 | 4.47 | 
6 | O=c1c(OS(=O)(=O)O)c(-c2ccc(OS(=O)(=O)O)c(OS(=O)(=O)O)c2)oc2cc(OS(=O)(=O)O)cc(OCc3ccc(-c4ccc(COc5cc(OS(=O)(=O)O)cc6oc(-c7ccc(OS(=O)(=O)O)c(OS(=O)(=O)O)c7)c(OS(=O)(=O)O)c(=O)c56)cc4)cc3)c12 | 4.43 | 
7 | O=c1c(OS(=O)(=O)O)c(-c2ccc(OS(=O)(=O)O)c(OS(=O)(=O)O)c2)oc2cc(OS(=O)(=O)O)cc(OCc3cccc(COc4cc(OS(=O)(=O)O)cc5oc(-c6ccc(OS(=O)(=O)O)c(OS(=O)(=O)O)c6)c(OS(=O)(=O)O)c(=O)c45)n3)c12 | 3.64 | 
8 | Cc1cc(COc2cc(OS(=O)(=O)O)cc3oc(-c4ccc(OS(=O)(=O)O)cc4)cc(=O)c23)c(C)cc1COc1cc(OS(=O)(=O)O)cc2oc(-c3ccc(OS(=O)(=O)O)cc3)cc(=O)c12 | 4.70 | pKd (Plasminogen [5]): 5.27; pKd (Plasminogen [2]): 5.72
9 | O=c1cc(-c2ccc(OS(=O)(=O)O)cc2)oc2cc(OS(=O)(=O)O)cc(OCCCOc3cc(OS(=O)(=O)O)cc4oc(-c5ccc(OS(=O)(=O)O)cc5)cc(=O)c34)c12 | < 3.00 | 
10 | O=c1cc(-c2ccc(OS(=O)(=O)O)cc2)oc2cc(OS(=O)(=O)O)cc(OCc3ccc(COc4cc(OS(=O)(=O)O)cc5oc(-c6ccc(OS(=O)(=O)O)c(OS(=O)(=O)O)c6)c(OS(=O)(=O)O)c(=O)c45)cc3)c12 | 4.85 | 

Continued by rising pIC50 (Plasminogen [1]), values first:

Row | pIC50 (Plasminogen [1]) | Structure (SMILES) | further results
11 | 3.55 | O=c1cc(-c2ccc(OS(=O)(=O)O)cc2)oc2cc(OS(=O)(=O)O)cc(OCCCCOc3cc(OS(=O)(=O)O)cc4oc(-c5ccc(OS(=O)(=O)O)cc5)cc(=O)c34)c12 | 
12 | 3.92 | O=c1cc(-c2ccc(OS(=O)(=O)O)cc2)oc2cc(OS(=O)(=O)O)cc(OC/C=C/COc3cc(OS(=O)(=O)O)cc4oc(-c5ccc(OS(=O)(=O)O)cc5)cc(=O)c34)c12 | pKd (Plasminogen [2]): 5.44
13 | 3.94 | O=c1c(O)c(-c2ccc(O)c(O)c2)oc2cc(O)cc(OCc3ccc(COc4cc(O)cc5oc(-c6ccc(O)c(O)c6)c(O)c(=O)c45)cc3)c12 | pIC50 (Coagulation factor XI): 3.68; pIC50 (Coagulation factor X): 3.67; pIC50 (Prothrombin): 3.57
14 | 4.15 | O=c1cc(-c2ccc(OS(=O)(=O)O)cc2)oc2cc(OS(=O)(=O)O)cc(OCCOc3cc(OS(=O)(=O)O)cc4oc(-c5ccc(OS(=O)(=O)O)cc5)cc(=O)c34)c12 | 
15 | 4.33 | O=c1cc(-c2ccc(OS(=O)(=O)O)cc2)oc2cc(OS(=O)(=O)O)cc(OCc3ccc(-c4ccc(COc5cc(OS(=O)(=O)O)cc6oc(-c7ccc(OS(=O)(=O)O)cc7)cc(=O)c56)cc4)cc3)c12 | 
16 | 4.38 | O=c1cc(-c2ccc(OS(=O)(=O)O)cc2)oc2cc(OS(=O)(=O)O)cc(OCc3cccc(COc4cc(OS(=O)(=O)O)cc5oc(-c6ccc(OS(=O)(=O)O)cc6)cc(=O)c45)n3)c12 | 
